What was measured:
[1] = molecular target: 5-hydroxytryptamine receptor 2A (Homo sapiens, UniProt P28223); test: Displacement of [3H]-Ketanserin from human recombinant 5-HT2A receptor transiently expressed in HEKT cells after 90 mins by microbeta scintillation counting method; type: cell-based
In short: (§1)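 Radioligand binding run by the NIMH Psychoactive Drug Screening Program. […] Otherwise Ki comes from sigmoidal curve fits of triplicate measurements in a single experiment, or is averaged over repeated experiments each run in triplicate.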

[2] = molecular target: T1, 5-hydroxytryptamine receptor 1B (Homo sapiens, UniProt P28222); test: Displacement of [3H]5-CT from human recombinant 5-HT1B receptor expressed in stable HEK cells after 90 mins by microbeta scintillation counting method; type: cell-based
T1 sequence (P28222 whole entry): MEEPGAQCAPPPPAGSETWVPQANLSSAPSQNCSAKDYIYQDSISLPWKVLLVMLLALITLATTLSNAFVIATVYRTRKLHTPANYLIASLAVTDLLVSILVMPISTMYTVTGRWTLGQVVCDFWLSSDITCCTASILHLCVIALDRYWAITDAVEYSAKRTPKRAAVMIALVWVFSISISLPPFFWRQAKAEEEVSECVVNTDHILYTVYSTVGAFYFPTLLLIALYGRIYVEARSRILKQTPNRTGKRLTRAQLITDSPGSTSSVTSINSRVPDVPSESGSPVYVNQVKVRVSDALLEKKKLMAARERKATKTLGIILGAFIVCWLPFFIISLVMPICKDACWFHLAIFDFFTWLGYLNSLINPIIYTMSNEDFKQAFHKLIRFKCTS
In short: (§2)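 Radioligand binding was run by the NIMH Psychoactive Drug Screening Program. Compounds were first screened at 10 μM. Those giving ≥50% binding were taken to full competition curves. Ki is reported as pKi from a sigmoidal curve fit of triplicate measurements in a single experiment; the error is the curve-fit error.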

[3] = molecular target: T2, Alpha-1B adrenergic receptor (Homo sapiens, UniProt P35368); test: Displacement of [3H]-Prazosin from human recombinant adrenergic Alpha1B receptor expressed in HEKT cells after 90 mins by microbeta scintillation counting method; type: cell-based; in short: as §2
T2 sequence (P35368 whole entry): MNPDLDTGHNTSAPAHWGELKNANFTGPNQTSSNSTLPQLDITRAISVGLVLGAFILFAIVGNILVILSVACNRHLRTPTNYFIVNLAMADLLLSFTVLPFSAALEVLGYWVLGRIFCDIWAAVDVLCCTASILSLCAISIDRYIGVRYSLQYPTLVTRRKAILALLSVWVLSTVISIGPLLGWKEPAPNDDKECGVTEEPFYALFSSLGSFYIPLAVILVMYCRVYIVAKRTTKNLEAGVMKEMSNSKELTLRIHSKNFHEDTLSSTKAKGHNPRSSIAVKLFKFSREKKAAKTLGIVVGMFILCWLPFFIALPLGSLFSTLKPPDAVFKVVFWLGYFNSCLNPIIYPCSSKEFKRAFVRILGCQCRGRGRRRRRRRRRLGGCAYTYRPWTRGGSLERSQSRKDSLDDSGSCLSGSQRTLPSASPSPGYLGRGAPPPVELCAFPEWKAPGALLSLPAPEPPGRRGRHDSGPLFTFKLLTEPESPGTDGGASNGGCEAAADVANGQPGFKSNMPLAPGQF

[4] = molecular target: 5-hydroxytryptamine receptor 1E (Homo sapiens, UniProt P28566); test: Displacement of [3H]-HT from human recombinant 5-HT1E receptor expressed in stable HEK cells at 10 uM after 90 mins by microbeta scintillation counting method relative to control; type: cell-based; in short: as §1
5-hydroxytryptamine receptor 1E, sequence (P28566 whole entry): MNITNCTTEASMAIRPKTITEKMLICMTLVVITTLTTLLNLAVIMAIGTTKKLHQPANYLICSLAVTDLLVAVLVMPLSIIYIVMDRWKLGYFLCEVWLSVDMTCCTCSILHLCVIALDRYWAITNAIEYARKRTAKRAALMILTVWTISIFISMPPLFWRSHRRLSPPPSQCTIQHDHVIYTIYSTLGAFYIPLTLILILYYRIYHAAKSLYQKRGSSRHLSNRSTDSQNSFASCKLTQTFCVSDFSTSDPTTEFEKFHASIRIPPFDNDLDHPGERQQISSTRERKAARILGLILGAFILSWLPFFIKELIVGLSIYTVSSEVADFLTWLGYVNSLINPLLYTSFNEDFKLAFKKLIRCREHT

[5] = molecular target: T1, 5-hydroxytryptamine receptor 1B; test: Displacement of [3H]5-CT from human recombinant 5-HT1B receptor expressed in stable HEK cells at 10 uM after 90 mins by microbeta scintillation counting method relative to control; type: cell-based
[6] = molecular target: T3, Histamine H4 receptor (Homo sapiens, UniProt Q9H3N8); test: Displacement of [3H]-Histamine from human recombinant histamine H4 receptor expressed in HEKT cells after 90 mins by microbeta scintillation counting method; type: cell-based; in short: as §1
T3 sequence (Q9H3N8 whole entry): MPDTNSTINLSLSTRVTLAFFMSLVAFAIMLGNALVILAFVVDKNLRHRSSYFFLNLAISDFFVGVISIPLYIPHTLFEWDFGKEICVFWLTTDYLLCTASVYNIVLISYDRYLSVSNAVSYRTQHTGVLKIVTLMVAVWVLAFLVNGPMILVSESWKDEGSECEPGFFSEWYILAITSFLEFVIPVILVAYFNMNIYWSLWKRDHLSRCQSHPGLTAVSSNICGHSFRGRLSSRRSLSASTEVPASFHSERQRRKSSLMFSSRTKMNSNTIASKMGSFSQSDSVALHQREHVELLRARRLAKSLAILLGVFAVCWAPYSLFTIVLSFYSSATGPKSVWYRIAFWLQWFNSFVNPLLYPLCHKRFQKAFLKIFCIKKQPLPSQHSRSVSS

[7] = molecular target: T4, 5-hydroxytryptamine receptor 3A (Homo sapiens) (UniProt P46098); test: Displacement of [3H]-GR65630 from human recombinant 5-HT3 receptor expressed in HEKT cells at 10 uM after 90 mins by microbeta scintillation counting method relative to control; type: cell-based; in short: as §1
T4 sequence (whole entry): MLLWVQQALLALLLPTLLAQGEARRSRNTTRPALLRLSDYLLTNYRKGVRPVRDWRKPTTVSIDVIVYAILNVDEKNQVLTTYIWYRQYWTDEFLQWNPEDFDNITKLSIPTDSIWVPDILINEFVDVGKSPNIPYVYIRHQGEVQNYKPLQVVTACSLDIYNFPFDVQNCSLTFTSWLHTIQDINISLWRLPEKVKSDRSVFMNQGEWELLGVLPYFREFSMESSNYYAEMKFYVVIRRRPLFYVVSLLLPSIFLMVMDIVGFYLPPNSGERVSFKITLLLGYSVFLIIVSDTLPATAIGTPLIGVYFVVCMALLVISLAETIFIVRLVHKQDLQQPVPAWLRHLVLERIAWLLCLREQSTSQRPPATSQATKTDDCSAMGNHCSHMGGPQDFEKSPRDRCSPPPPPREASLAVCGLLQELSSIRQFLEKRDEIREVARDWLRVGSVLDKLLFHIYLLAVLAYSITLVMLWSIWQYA

[8] = molecular target: D(3) dopamine receptor (Homo sapiens, UniProt P35462); test: Displacement of [3H]-N-methylspiperone from human recombinant dopamine D3 receptor expressed in HEKT cells at 10 uM after 90 mins by microbeta scintillation counting method relative to control; type: cell-based; in short: as §1
D(3) dopamine receptor, sequence (P35462 whole entry): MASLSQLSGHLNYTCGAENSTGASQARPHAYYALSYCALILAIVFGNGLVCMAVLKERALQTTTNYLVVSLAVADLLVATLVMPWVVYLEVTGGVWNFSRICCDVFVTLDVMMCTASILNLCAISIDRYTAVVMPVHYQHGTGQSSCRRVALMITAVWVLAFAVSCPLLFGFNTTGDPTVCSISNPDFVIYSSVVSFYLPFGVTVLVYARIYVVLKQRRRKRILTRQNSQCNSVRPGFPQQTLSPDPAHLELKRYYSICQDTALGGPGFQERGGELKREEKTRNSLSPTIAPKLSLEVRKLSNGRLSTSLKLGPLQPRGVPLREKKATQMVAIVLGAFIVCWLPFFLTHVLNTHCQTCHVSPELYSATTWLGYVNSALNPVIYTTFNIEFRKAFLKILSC

[9] = molecular target: D(1A) dopamine receptor (Homo sapiens, UniProt P21728); test: Displacement of [3H]-SCH23390 from human recombinant dopamine D1 receptor expressed in HEKT cells after 90 mins by microbeta scintillation counting method; type: cell-based; in short: as §2
D(1A) dopamine receptor, sequence (P21728 whole entry): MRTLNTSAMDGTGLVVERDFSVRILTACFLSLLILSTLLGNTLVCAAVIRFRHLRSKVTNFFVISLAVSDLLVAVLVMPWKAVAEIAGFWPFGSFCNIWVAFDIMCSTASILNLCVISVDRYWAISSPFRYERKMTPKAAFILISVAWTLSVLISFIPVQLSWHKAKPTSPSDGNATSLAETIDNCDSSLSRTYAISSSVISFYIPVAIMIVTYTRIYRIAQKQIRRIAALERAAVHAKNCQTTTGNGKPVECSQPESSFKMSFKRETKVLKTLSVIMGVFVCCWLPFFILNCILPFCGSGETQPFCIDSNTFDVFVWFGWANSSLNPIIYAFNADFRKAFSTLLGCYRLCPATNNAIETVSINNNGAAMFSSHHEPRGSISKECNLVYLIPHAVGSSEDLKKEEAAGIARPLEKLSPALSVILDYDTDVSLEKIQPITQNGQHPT

[10] = molecular target: T5, Muscarinic acetylcholine receptor M4 (Homo sapiens, UniProt P08173); test: Displacement of [3H]-QNB/[3H]-NMS from human recombinant Muscarinic acetylcholine M4 receptor expressed in stable CHO cells after 90 mins by microbeta scintillation counting method; type: cell-based; in short: as §2
T5 sequence (P08173 whole entry): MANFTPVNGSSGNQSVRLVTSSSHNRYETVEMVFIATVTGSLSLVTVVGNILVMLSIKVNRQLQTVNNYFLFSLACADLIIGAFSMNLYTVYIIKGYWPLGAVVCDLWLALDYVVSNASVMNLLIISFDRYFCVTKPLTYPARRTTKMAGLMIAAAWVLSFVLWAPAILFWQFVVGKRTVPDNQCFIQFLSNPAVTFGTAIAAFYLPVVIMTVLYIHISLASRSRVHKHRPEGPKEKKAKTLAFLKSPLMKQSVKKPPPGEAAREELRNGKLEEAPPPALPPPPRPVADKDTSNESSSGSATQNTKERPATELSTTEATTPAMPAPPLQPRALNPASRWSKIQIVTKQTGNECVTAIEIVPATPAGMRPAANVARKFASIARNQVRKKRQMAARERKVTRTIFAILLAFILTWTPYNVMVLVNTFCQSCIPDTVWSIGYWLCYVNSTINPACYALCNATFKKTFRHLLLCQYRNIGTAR

[11] = molecular target: T6, Muscarinic acetylcholine receptor M4 (Homo sapiens) (UniProt P08173); test: Displacement of [3H]-QNB/[3H]-NMS from human recombinant Muscarinic acetylcholine M4 receptor expressed in stable CHO cells at 10 uM after 90 mins by microbeta scintillation counting method relative to control; type: cell-based
T6 sequence (whole entry): T5 sequence (P08173 whole entry)

[12] = molecular target: T3, Histamine H4 receptor; test: Displacement of [3H]-Histamine from human recombinant histamine H4 receptor expressed in HEKT cells at 10 uM after 90 mins by microbeta scintillation counting method relative to control; type: cell-based; in short: as §1
[13] = Displacement of [3H]-Flunitrazepam from BZP receptor in rat brain after 90 mins by microbeta scintillation counting method; type: tissue-based
In short: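 Radioligand binding run by the NIMH Psychoactive Drug Screening Program. Otherwise Ki comes from sigmoidal curve fits of triplicate measurements in a single experiment, or is averaged over repeated experiments each run in triplicate.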

5-hydroxytryptamine receptor 2A, sequence (P28223 whole entry): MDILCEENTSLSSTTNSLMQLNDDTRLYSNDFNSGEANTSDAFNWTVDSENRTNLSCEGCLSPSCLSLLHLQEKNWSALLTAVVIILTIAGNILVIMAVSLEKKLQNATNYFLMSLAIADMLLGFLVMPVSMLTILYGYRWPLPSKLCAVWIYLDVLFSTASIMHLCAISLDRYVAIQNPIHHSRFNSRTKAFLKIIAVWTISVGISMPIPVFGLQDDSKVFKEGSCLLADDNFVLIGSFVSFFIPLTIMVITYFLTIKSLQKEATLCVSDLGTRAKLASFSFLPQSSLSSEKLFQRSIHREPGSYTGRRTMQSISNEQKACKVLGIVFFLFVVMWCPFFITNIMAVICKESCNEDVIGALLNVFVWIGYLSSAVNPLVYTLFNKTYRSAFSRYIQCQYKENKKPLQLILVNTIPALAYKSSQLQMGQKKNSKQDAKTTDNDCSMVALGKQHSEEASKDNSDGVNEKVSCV

SMILES	Ki [1] [µM]	Ki [2] [µM]	Ki [3] [µM]	inhibition [4] [%]	inhibition [5] [%]	Ki [6] [µM]	inhibition [7] [%]	inhibition [8] [%]	Ki [9] [µM]	Ki [10] [µM]	inhibition [11] [%]	inhibition [12] [%]	pKi [13]
CC[C@H]1c2cc(C)ccc2OC[C@@]1(C)N (racemic)	> 10	> 10	> 10	< 50	< 50	> 10	< 50	< 50	> 10	> 10	< 50	< 50	< 5
COc1cc(OC)c2c(c1)OC[C@@]1(C)NCC[C@@H]21 (racemic)		> 10	> 10	< 50	< 50	> 10	< 50	< 50	> 10	> 10	< 50	< 50	5.2
C[C@@]12CN(c3ccccc3)c3ccccc3[C@@H]1CCN2 (racemic)		> 10	> 10			> 10			> 10	> 10			
CC[C@H]1c2cc(OC)ccc2CC[C@@]1(C)N (racemic)	> 10	> 10	> 10	< 50	< 50	> 10	< 50	< 50	> 10	> 10	< 50	< 50	5.8
CC[C@H]1c2ccccc2N(c2ccccc2)C[C@@]1(C)N (racemic)	> 10	> 10	> 10			> 10			> 10	> 10			

Reference: ChEMBL document CHEMBL4304834, “3-Amino-chromanes and Tetrahydroquinolines as Selective 5-HT2B, 5-HT7, or σ1 Receptor Ligands” (ACS Med Chem Lett, 2019)
